Compound activity (PubChem BioAssay)
S100A4 MyoIIA = inhibitors of human S100A4 binding to myosin IIA peptide | S100A4/TAMRA-MyoIIA peptide fluorescence polarization | inhibition, % at 10.7 µM | 360,000 tested, 0.14% active;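 active = mean inhibition of at least 70% across replicates, with every replicate also reaching that level; inconclusive = mean inhibition reaches 70% but some replicates fall short; inactive = mean inhibition below 70%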
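Test system: S100A4 monomer protein; Medium: HEPES pH 7.2 with CaCl2, KCl, NaCl, DTT, Triton; Probe or stimulus: TAMRA-labelled myosin IIA heavy-chain peptide probe, 5 nM; Doses: one dose per compound; Times: polarization read 5 min after assay mix addition, stable 5–60 min; Benchmarks: neutral control DMSO, positive control TFP.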
RAD54 branch = blocks human RAD54 Holliday junction branch migration; Q92698; FAM/BHQ fluorescence; inhibition, % at 10.4 µM; 360,000 tested, 0.14% active; AID 602329;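 active = mean normalized replicate activity at least 40 and at least half of replicates scoring 40 or more; inconclusive = only one of the two criteria met; inactive = mean below 40 and under half of replicates reaching 40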;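 also: 0% = median of neutral control wells and 100% = median of positive control wells; inhibitors cause a drop in the FAM fluorescence signal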
SR-BI DiI inh = blocks mouse SR-BI lipid uptake from DiI-HDL; inhibition, % at 12.5 µM; 320,000 tested, 0.96% active; Q61009; ldlA[mSR-BI] CHO cells, DiI-HDL uptake fluorescence, 3 h;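 active = mean replicate inhibition of at least 70% and a set share of replicates each scoring 70 or more; inconclusive = meets just one of the two criteria; inactive = fails both criteria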;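 also: 0% = median of neutral control wells and 100% = median of positive control wells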
Target sequence (Q61009 whole entry, looked up): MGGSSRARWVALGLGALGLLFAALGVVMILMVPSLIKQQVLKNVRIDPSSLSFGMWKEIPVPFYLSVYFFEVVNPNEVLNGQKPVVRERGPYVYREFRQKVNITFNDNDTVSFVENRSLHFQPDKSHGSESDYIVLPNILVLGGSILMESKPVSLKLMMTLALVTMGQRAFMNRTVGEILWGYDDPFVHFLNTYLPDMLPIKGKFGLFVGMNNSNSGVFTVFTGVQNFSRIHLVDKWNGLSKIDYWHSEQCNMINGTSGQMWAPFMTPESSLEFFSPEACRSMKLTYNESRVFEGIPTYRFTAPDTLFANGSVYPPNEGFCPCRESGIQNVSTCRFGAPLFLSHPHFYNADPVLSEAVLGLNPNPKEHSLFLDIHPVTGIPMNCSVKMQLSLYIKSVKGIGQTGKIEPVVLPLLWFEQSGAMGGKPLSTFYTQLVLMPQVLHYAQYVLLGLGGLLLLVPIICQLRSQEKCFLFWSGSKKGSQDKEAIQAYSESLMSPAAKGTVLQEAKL
PvdQ acylase = blocks Pseudomonas aeruginosa PvdQ acylase activity; AID 488965; inhibition, % at 10 µM; 340,000 tested, 0.063% active; purified PvdQ acylase, fluorescence plate reader; in the data active = inhibition above about 30%, passing the limit was not always enough; inconclusive = no clear call, values can overlap the other calls;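 also: 0% = vehicle neutral wells and 100% = reference inhibitor wells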
SR-BI DiI-HDL act = activators of SR-BI mediated HDL lipid uptake; CHO ldlA[mSR-BI] cells, DiI-HDL uptake fluorescence, 3 h; 100 = double the neutral-control signal; activation, % at 12.5 µM; 320,000 tested, 0.096% active;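 active = mean replicate activation of at least 60% and every replicate at or above 60%; inconclusive = mean or all-replicate condition met, but not both; inactive = mean below 60% and not all replicates reaching 60%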;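 also: 0% = median plate neutral-control signal and 100% = twice that signal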
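System: LDL receptor-deficient CHO ldlA cells overexpressing murine SR-BI | Timing: 3 h uptake period with compound, 37 °C | Medium: HEPES-buffered (25 mM, pH 7.4) F12 plus 0.5% BSA | Dosing: Single-point compound dose | Signal: Bottom-read fluorescence, 550/595 nm | Read-out: Retained DiI signal reflecting DiI-HDL uptake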
dFosB activator = enhances mouse delta FosB homodimer DNA binding. 340,000 tested, 0.99% active. activation, % at 25 µM. purified delta FosB, TAMRA-CDK5 oligo fluorescence polarization; percent of positive-control signal above neutral wells. AID 493131;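 active = mean activation above about 17%, with every replicate also reaching it, limit read from the data, passing the limit was not always enough; inconclusive = only one of the two conditions met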
* hit, by the source's call; u = inconclusive; x = not tested or not shown. A selection: hits, their analogues and other compounds. The true share with any hit is near 1.6%.

SMILES | S100A4 MyoIIA | RAD54 branch | SR-BI DiI inh | PvdQ acylase | SR-BI DiI-HDL act | dFosB activator
O=C(Oc1ccc(/C=N/NC(=O)c2ccccc2F)cc1)c1ccccc1 | 7 | 15 | 9 | -3 | x | 17*
C(=C\c1nnc(-c2cccs2)o1)/c1ccccc1 | 0 | 4 | 4 | 38* | -4 | -24
CO[C@H]1CN(C)C(=O)c2ccc(NC(=O)C3CC3)cc2OC[C@@H](C)N(C)C[C@@H]1C | 7 | -6 | x | x | x | x
O=C(N/N=C/c1c(O)n(-c2ccccc2Cl)c(=O)c2ccccc12)c1cccnc1 | 4 | x | 35 | 7 | -35 | -8
CN1CCc2c(sc(NC(=O)c3ccc(S(=O)(=O)N4CCCC4)cc3)c2C(N)=O)C1 | -9 | -15 | -11 | -6 | 11 | -10
C[C@@H]1CN([C@@H](C)CO)S(=O)(=O)c2ccc(C#CC3CC3)cc2O[C@H]1CN(C)C(=O)CC1CC1 | 9 | 7 | x | x | x | x
CC(=O)Oc1ccc(C(=O)Nc2cccc(NC(=O)c3ccco3)c2)cc1 | -6 | 13 | 24 | -3 | -24 | -21
CCOC(=O)c1c(CSC(=N)N)n(C)c2cc(Br)c(OC(C)=O)cc12 | -4 | x | 50 | -60 | -50 | 13
Cc1ccccc1N1CCN(C2CCCN(C(=O)c3noc4c3CCCC4)C2)CC1 (centres undefined) | 13 | 5 | 83* | -7 | -83 | -9
C[C@@H](NC(=O)C[C@H]1C=C[C@@H](NC(=O)C2CCC2)[C@H](CO)O1)c1ccccc1 | 101* | 0 | x | x | x | x
CC(Nc1ccc(Cl)cc1)c1cc(Cl)ccc1O (centres undefined) | x | -6 | -373 | -8 | 373* | -5
Cc1cc2[nH]c3c4ccccc4nc(C)c3c2cc1C | 0 | 91* | -11 | -16 | 11 | -138
O=C(c1cnccn1)N1CC(=O)N2[C@H](CO)[C@@H](c3ccc(-c4ccc(F)cc4)cc3)[C@H]2C1 | 124* | x | x | x | x | x
Cc1cccc(Nc2nnc(-c3ccc(N4CCOCC4)c([N+](=O)[O-])c3)c3ccccc23)c1 | 3 | -4 | 73* | -12 | -73 | -2
Cc1nc(N2CCC(C)CC2)c2c(C)c(C(=O)Nc3ccc4c(c3)OCCO4)sc2n1 | -5 | 3 | 69 | -7 | -69 | -1
c1ccc(Nc2nc(NCc3ccco3)c3ccccc3n2)cc1 | 1 | -12 | 7 | -16 | -7 | u
CCCNC(=O)N(C)C[C@@H]1Oc2ncc(-c3ccc(OC)cc3)cc2C(=O)N([C@@H](C)CO)C[C@@H]1C | -1 | 3 | x | x | x | x
COCC(=O)N(C)C[C@H]1Oc2ncc(C#C[C@@H](C)O)cc2C(=O)N([C@H](C)CO)C[C@H]1C | -2 | 3 | x | x | x | x
O=C(CC1C[C@H](C(=O)N2CCOCC2)[C@@]2(CCC3CCCC3)c3[nH]c4ccccc4c3CCN2C1=O)NCc1cccc(C(F)(F)F)c1 (some centres undefined) | 1 | 5 | -107 | -11 | 107* | 2
C[C@H]1CN([C@@H](C)CO)C(=O)c2cccc(NC(=O)c3ccncc3)c2O[C@@H]1CN(C)S(=O)(=O)c1cn(C)cn1 | 10 | -4 | x | x | x | x
CC1=C(C(=O)Nc2ccccn2)C(c2ccc(Cl)cc2)NC(=S)N1 (centres undefined) | -2 | -6 | 5 | 0 | -5 | 0
COCCN=c1scc(-c2cccs2)n1/N=C/c1ccc(O)c(O)c1O | 0 | x | 69 | -6 | -69 | -8
Fc1ccc(/C=N/c2c(-c3ccc(F)cc3)nc3n2CCS3)cc1 | x | -8 | 77* | -12 | -77 | -10
O=C(Nc1nc2nc(-c3ccccc3)cc(-c3ccccc3)n2n1)c1ccco1 | x | -9 | 35 | 10 | -35 | 68*
C[C@H]1CN([C@@H](C)CO)S(=O)(=O)c2ccc(C#Cc3ccccc3)cc2O[C@H]1CN(C)C(=O)Nc1ccccc1 | 2 | -6 | x | x | x | x
CCCNC(=O)N1C[C@@H](O)COC[C@H]2O[C@@H](CC(=O)N3CCCCC3)CC[C@@H]21 | 11 | 2 | x | x | x | x
Cc1noc(C)c1S(=O)(=O)Nc1ccc2c(c1)C(=O)N([C@@H](C)CO)C[C@H](C)[C@H](CN(C)S(=O)(=O)c1cccs1)OCCCC[C@@H](C)O2 | x | -6 | x | x | x | x
CCN(CC)C(=O)C1CCCN(c2ccccc2[N+](=O)[O-])C1 (centres undefined) | 2 | x | 79* | -14 | -79 | 6
O=C(N[C@H]1CC[C@@H](CCNS(=O)(=O)c2ccc(F)cc2)O[C@@H]1CO)c1cccnc1 | -6 | 6 | x | x | x | x
